Test results from ChEMBL document CHEMBL4613270, “Structure-Activity Relationship Study Enables the Discovery of a Novel Berberine Analogue as the RXRα Activator to Inhibit Colon Cancer” (J Med Chem, 2020).
Activity calls are given as the source filed them. The calls are words filed in the database; no cut-off is given here.

Legend:
[1] = biological target: T1, Retinoic acid receptor RXR-alpha (Homo sapiens) (UniProt P19793); assay: Activation of RXRalpha in human KM12C cells assessed as inhibition of Wnt/beta-catenin-dependent transcriptional activity at 25 to 50 uM incubated for 15 hrs by TOP/FOP luciferase assay; type: cell-based
T1 sequence (whole entry): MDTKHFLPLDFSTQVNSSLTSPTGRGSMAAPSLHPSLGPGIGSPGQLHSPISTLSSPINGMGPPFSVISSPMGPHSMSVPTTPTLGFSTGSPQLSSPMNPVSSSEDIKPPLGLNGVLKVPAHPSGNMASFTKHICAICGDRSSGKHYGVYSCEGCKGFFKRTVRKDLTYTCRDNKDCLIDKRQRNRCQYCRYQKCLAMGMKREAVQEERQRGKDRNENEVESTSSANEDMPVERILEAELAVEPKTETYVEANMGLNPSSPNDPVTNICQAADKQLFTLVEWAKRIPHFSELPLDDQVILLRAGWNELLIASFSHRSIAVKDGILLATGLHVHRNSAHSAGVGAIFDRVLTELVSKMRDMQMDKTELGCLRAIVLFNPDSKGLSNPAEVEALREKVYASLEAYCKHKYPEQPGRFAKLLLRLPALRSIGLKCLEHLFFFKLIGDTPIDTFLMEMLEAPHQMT
Method in brief: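 TOP/FOP reporter: cells co-transfected by lipofection with pRL-TK plus TOPflash or FOPflash; compound added 20 h after transfection for 15 h; passive lysis at 4 °C, 1 h; firefly and Renilla luciferase measured by dual-luciferase assay.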

[2] = biological target: T1, Retinoic acid receptor RXR-alpha (Homo sapiens); assay: Activation of RXRalpha (unknown origin) expressed in human SW620 cells co-expressing beta-catenin assessed as induction of RXRalpha interaction with beta-catenin at 40 to 80 uM incubated for 15 hrs by mammalian two-hybrid assay; type: cell-based; details: SW-620
Method in brief: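 Mammalian two-hybrid: cells co-transfected by lipofection with pBIND-β-catenin/S33Y plus pACT-RXRα (RXRα–β-catenin) or pACT-c-Cbl (β-catenin–c-Cbl); 20 h after transfection, compound added for 15 h; cells lysed in passive lysis buffer, 4 °C, 1 h; firefly and Renilla luciferase read by dual-luciferase kit.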

[3] = biological target: T1, Retinoic acid receptor RXR-alpha (Homo sapiens); assay: Activation of RXRalpha in human KM12C cells assessed as reduction in Cdc2 protein expression at 25 to 50 uM incubated for 15 hrs by Western blot analysis; type: cell-based
[4] = biological target: T1, Retinoic acid receptor RXR-alpha (Homo sapiens); assay: Activation of RXRalpha in human KM12C cells assessed as reduction in c-Myc protein expression at 25 to 50 uM incubated for 15 hrs by Western blot analysis; type: cell-based
[5] = biological target: T1, Retinoic acid receptor RXR-alpha (Homo sapiens); assay: Activation of RXRalpha in human HCT116 cells assessed as reduction in Cdc2 protein expression at 30 to 60 uM incubated for 15 hrs by Western blot analysis; type: cell-based; details: HCT-116
[6] = biological target: T1, Retinoic acid receptor RXR-alpha (Homo sapiens); assay: Activation of RXRalpha in human HCT116 cells assessed as reduction in Cdc2 mRNA expression at 30 to 60 uM incubated for 15 hrs by real-time PCR analysis; type: cell-based; details: HCT-116
[7] = biological target: T1, Retinoic acid receptor RXR-alpha (Homo sapiens); assay: Activation of RXRalpha in human HCT116 cells assessed as increase in p21 (WAF1/CIP1) protein expression at 30 to 60 uM incubated for 15 hrs by Western blot analysis; type: cell-based; details: HCT-116
[8] = biological target: T1, Retinoic acid receptor RXR-alpha (Homo sapiens); assay: Activation of RXRalpha in human HCT116 cells assessed as […] crease in p21 (WAF1/CIP1) mRNA expression at 30 to 60 uM incubated for 15 hrs by real-time PCR analysis; type: cell-based; details: HCT-116
[9] = biological target: T1, Retinoic acid receptor RXR-alpha (Homo sapiens); assay: Activation of RXRalpha in human SW620 cells assessed as reduction in Cdc2 protein expression at 40 to 80 uM incubated for 15 hrs by Western blot analysis; type: cell-based; details: SW-620
[10] = biological target: T1, Retinoic acid receptor RXR-alpha (Homo sapiens); assay: Activation of RXRalpha in human SW620 cells assessed as increase in p21 (WAF1/CIP1) protein expression at 40 to 80 uM incubated for 15 hrs by Western blot analysis; type: cell-based; details: SW-620
[11] = biological target: T1, Retinoic acid receptor RXR-alpha (Homo sapiens); assay: In-vivo activation of RXRalpha in BALB/c mouse xenografted with human KM12C cells assessed as induction of beta-catenin protein degradation at 100 mg/kg, ig dosed daily for 15 days by immunohistochemistry analysis; type: functional, organism-based
Method in brief: (§1)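 KM12C cells (1×10^6 per mouse in 100 μL HBSS) injected subcutaneously into both flanks of nude mice; after seven days, randomized to three groups, dosed intragastrically once daily for 15 days with vehicle (CMC-Na) or 100 mg/kg compound; mice euthanized and tumors removed for analysis.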

[12] = biological target: T1, Retinoic acid receptor RXR-alpha (Homo sapiens); assay: In-vivo activation of RXRalpha in BALB/c mouse xenografted with human KM12C cells assessed as reduction in c-Myc protein expression at 100 mg/kg, ig dosed daily for 15 days by immunohistochemistry analysis; type: functional, organism-based; method in brief: as §1
[13] = biological target: T1, Retinoic acid receptor RXR-alpha (Homo sapiens); assay: In-vivo activation of RXRalpha in BALB/c mouse xenografted with human KM12C cells assessed as increase in p21 (WAF1/CIP) protein expression at 100 mg/kg, ig dosed daily for 15 days by immunohistochemistry analysis; type: functional, organism-based
[14] = Toxicity in BALB/c mouse xenografted with human KM12C cells assessed as effect on biochemical parameter by measuring ALT level at 100 mg/kg, ig dosed daily for 15 days by automatic chemistry analyzer based analysis (reference value: 24.18 +/- 0.77 U/L); type: organism-based; details: in vivo, po, 360 h
[15] = Toxicity in BALB/c mouse xenografted with human KM12C cells assessed as effect on biochemical parameter by measuring ALP level at 100 mg/kg, ig dosed daily for 15 days by automatic chemistry analyzer based analysis (reference value: 76.53 +/- 4.31 U/L); type: organism-based; details: in vivo, po, 360 h
[16] = Toxicity in BALB/c mouse xenografted with human KM12C cells assessed as effect on biochemical parameter by measuring creatinine level at 100 mg/kg, ig dosed daily for 15 days by automatic chemistry analyzer based analysis (reference value: 27.02 +/- 1.22 umol/L); type: organism-based; details: in vivo, po, 360 h
[17] = Half life in Sprague-Dawley rat at 100 mg/kg, ig measured after 0.083 to 36 hrs by LC-MS/MS analysis; type: ADME, organism-based; details: in vivo, po
Method in brief: (§2)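 SD rats (200 ± 20 g) randomized to three groups; single intragastric dose of 100 mg/kg or vehicle (0.5% CMC-Na). Tail-vein blood (0.5 mL) drawn at 0.083, 0.25, 0.5, 1, 2, 4, 8, 12, 24 and 36 h. Plasma separated by centrifugation at 2000 rpm for 10 min, frozen at -80 °C, then quantified by LC-MS/MS.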

[18] = Tmax in Sprague-Dawley rat at 100 mg/kg, ig measured after 0.083 to 36 hrs by LC-MS/MS analysis; type: ADME, organism-based; details: in vivo, po; method in brief: as §2
[19] = Cmax in Sprague-Dawley rat at 100 mg/kg, ig measured after 0.083 to 36 hrs by LC-MS/MS analysis; type: ADME, organism-based; parameters: dose 100 mg/kg, route intragastric; details: in vivo, po; method in brief: as §2
[20] = AUC (0 to t) in Sprague-Dawley rat at 100 mg/kg, ig measured after 0.083 to 36 hrs by LC-MS/MS analysis; type: ADME, organism-based; parameters: time upper 36 hr, time lower 0.083 hr, dose 100 mg/kg, route intragastric; details: in vivo, po; method in brief: as §2
[21] = MRT (infinity) in Sprague-Dawley rat at 100 mg/kg, ig measured after 0.083 to 36 hrs by LC-MS/MS analysis; type: ADME, organism-based; details: in vivo, po; method in brief: as §2

| SMILES | Activity [1] | Activity [2] | Activity [3] | Activity [4] | Activity [5] | Activity [6] | Activity [7] | Activity [8] | Activity [9] | Activity [10] | Activity [11] | Activity [12] | Activity [13] | Activity [14] | Activity [15] | Activity [16] | half-life [17] | Tmax [18] | AUC(0-t) [20] | MRT inf [21] | further results |
| --- | --- | --- | --- | --- | --- | --- | --- | --- | --- | --- | --- | --- | --- | --- | --- | --- | --- | --- | --- | --- | --- |
| COc1ccc2c(c1)CC[n+]1cc3c(OC)cccc3cc1-2.[Cl-] | Active | Active | Active | Active | Active | Active | Active | Active | Active | Active | Active | Active | Active | 27.2 U/L | 78.35 U/L | 28.95 µmol/L | 11.6 h | 2 h | 2100 ng·h/mL | 15.7 h | Cmax ([19]; Sprague-Dawley, read-out: Cmax): 486 ng/mL |
| COc1ccc2cc3[n+](cc2c1OC)CCc1cc2c(cc1-3)OCO2.[Cl-] [BERBERINE CHLORIDE] | Active | Active | Active | Active | Active | Active | Active | Active | Active | Active | Active | Active | Active | 27.9 U/L | 71.28 U/L | 24.36 µmol/L | 29 h | 2 h | 99 ng·h/mL | 31.5 h | Cmax [19]: 2.893 ng/mL |
